Compound activity as filed in PubChem BioAssay.
Only some compounds are listed: those with a hit (about 4.8% of all), similar ones and a draw of the others.
PAFAH1B3 inh: PAFAH1B3 (human) inhibition | Q15102 | recombinant PAFAH1B3, FP-rhodamine probe, fluorescence polarization | inhibition, % at 3.39 µM | hit rate 0.28% among 340,000;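 active = inhibition above the screen-wide average of all tested compounds plus 3 SD, cut at about 25% in these data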;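 also: 0% = enzyme with DMSO only and 100% = wells lacking PAFAH1B3 protein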
PAFAH2 inh: PAFAH2 (human) inhibition | Q99487 | recombinant PAFAH2, FP-rhodamine activity probe, fluorescence polarization | inhibition, % at 3.39 µM | hit rate 0.99% among 340,000;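 active = inhibition above the mean over all tested compounds plus 3 SD, cut at about 30% in these data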;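 also: inhibitors block probe labeling of enzyme so polarization drops; 0% = enzyme with DMSO and 100% = wells lacking PAFAH2 protein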
pPAFAH FP inh: pPAFAH (human) enzyme inhibition | recombinant pPAFAH, FP-rhodamine probe fluorescence polarization | hit rate 1.5% among 330,000 | AID 463082 | inhibition, % at 3.39 µM | Q13093;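 active = inhibition above the mean inhibition across the screen plus 3 SD, cut at about 25% in these data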;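 also: inhibitors block binding of the rhodamine activity-based probe so polarization drops; 0% = enzyme with DMSO and 100% = wells lacking pPAFAH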
Target sequence (Q13093 whole entry, looked up): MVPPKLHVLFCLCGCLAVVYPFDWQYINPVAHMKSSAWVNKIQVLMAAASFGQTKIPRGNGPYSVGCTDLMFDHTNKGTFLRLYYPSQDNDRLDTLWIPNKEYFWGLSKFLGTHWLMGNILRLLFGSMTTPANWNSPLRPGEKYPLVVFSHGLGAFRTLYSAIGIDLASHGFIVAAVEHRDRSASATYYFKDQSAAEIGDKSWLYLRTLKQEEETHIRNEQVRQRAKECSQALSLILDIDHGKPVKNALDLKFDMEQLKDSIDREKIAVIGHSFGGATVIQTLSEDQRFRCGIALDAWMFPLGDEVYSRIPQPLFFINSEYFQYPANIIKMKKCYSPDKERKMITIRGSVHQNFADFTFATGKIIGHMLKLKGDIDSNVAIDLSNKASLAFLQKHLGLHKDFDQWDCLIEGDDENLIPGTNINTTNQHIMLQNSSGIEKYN
PAFAH1B2 FP inh: PAFAH1B2 (human) inhibition; recombinant PAFAH1B2, FP-rhodamine activity probe, fluorescence polarization; inhibition, % at 3.39 µM; hit rate 1.2% among 340,000; AID 492953; P68402;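 active = inhibition above the mean of all tested compounds plus 3 SD, cut at about 24% in these data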;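 also: 0% = enzyme with DMSO and 100% = wells lacking PAFAH1B2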
Target sequence (P68402 whole entry, looked up): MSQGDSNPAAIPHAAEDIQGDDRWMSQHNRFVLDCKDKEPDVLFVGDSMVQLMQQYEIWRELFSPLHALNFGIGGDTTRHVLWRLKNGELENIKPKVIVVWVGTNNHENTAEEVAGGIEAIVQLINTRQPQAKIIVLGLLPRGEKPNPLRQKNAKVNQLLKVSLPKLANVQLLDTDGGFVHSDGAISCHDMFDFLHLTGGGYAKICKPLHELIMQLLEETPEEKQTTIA
NR3A LBD binder: modulators (binders) of human NR3A ligand-binding domain; Tm shift relative to glycine control, % at 25 µM; hit rate 2.5% among 340,000; NR3A LBD differential scanning fluorimetry, Tm shift; 0% = protein alone, 100% = glycine-bound protein; AID 1259313;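 active = melting temperature shift of at least 10% of the positive control shift, at one fixed dose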
UCH37 DUB inh: human UCH37 deubiquitinating enzyme inhibition. hit rate 0.33% among 330,000. purified proteasome/UCH37, Ub-AMC cleavage fluorescence. inhibition, % (concentration not given with the values);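 active = mean inhibition over replicate wells above about 20%, limit read from the data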;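 also: 0% = compound-free wells with enzyme and 100% = wells lacking proteasome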
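system = Proteasome-associated human UCH37 deubiquitinase | amount = 0.15 nM proteasome as dispensed | medium = pH 7.4 Tris-HCl (50 mM) with ovalbumin, ATP-MgCl2, DTT | incubation = 30 min preincubation with enzyme, 25 min cleavage at room temperature | detection = AMC fluorescence 355/460 nm | read-out basis = percent inhibition | controls = no-proteasome and no-compound wells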
PAFAH2 FP conf: PAFAH2 (human) inhibition, confirmed; shares compounds with PAFAH2 inh; recombinant PAFAH2, FP-rhodamine activity probe, fluorescence polarization; inhibition, % at 3.39 µM; hit rate 65% among 2,300; AID 493030;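 active = mean inhibition over three repeats above a set limit taken from the earlier primary screen, cut at about 30% in these data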;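 also: inhibitor blocks binding of rhodamine activity probe so polarization falls; 0% = enzyme with DMSO and 100% = wells lacking PAFAH2 protein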
PAFAH1B3 conf FP: PAFAH1B3 (human) inhibition, confirmed. inhibition, % at 3.39 µM. hit rate 30% among 390. shares compounds with PAFAH1B3 inh. AID 493032. recombinant PAFAH1B3, FP-Rh activity-based probe, fluorescence polarization;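 active = average inhibition over triplicate runs above the hit cutoff set in the earlier primary screen, cut at about 25% in these data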;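 also: 0% = enzyme with DMSO and 100% = wells lacking PAFAH1B3 protein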
UCH37 confirm: UCH37 Ub-AMC cleavage inhibition, confirmed. Proteasome-bound UCH37, Ub-AMC cleavage fluorescence. AID 624100. shares compounds with UCH37 DUB inh. hit rate 27% among 480. inhibition, % at 20 µM;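 active = average inhibition over replicates above about 50%, so the earlier screening hit is confirmed, limit read from the data; inactive = the rest, counted as false positives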;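 also: based on cleavage rate fitted by regression over a 30 min kinetic read; 0% = proteasome plus Ub-AMC and 100% = Ub-AMC without proteasome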
The depositor's hits bear a star; i = inactive; x = no result given.

SMILES	PAFAH1B3 inh	PAFAH2 inh	pPAFAH FP inh	PAFAH1B2 FP inh	NR3A LBD binder	UCH37 DUB inh	UCH37 confirm	others
C=C(C)C(Cc1c(OC)ccc(C(=O)/C=C/c2ccc(O)cc2)c1O)OO (stereo not given)	-0.4	-5.0	5.3	0.3	23.8*	48.6*	19.1
CN1C(=O)N(C)C(=O)C(NS(=O)(=O)c2ccc(N)cc2)(c2ccccc2)C1=O	6.5	-1.6	x	-0.3	-5.5	x	x
COC(=O)C1=C(c2cccc(C#N)c2)C[C@@H]2CC[C@H]1N2C(=O)NCCOc1ccccc1Cl	8.4	-4.7	3.7	0.2	0.0	46.1*	7.4
CC12CC[C@H]3[C@@H](CCC4(O)C[C@H](O)CCC34C=NNC(=O)c3ccccc3Cl)C1(O)CCC2C1=CC(=O)OC1 (stereo not given in full)	x	x	x	x	x	-4.3	x
c1cncc(C2Nc3cccc4cccc(c34)N2)c1	36.3*	-0.8	7.5	1.5	0.9	8.2	x	PAFAH1B3 conf FP=11.9
Nc1c(C(=O)NC2CCCC2)c2nc3ccccc3nc2n1CC1CCCO1 (stereo not given)	26.5*	6.9	17.4	2.1	-8.7	x	x	PAFAH1B3 conf FP=14.5
Cc1ccc(-n2c(C)cc(/C=C3/C(=O)NC(=O)N(Cc4ccco4)C3=O)c2C)cc1	0.5	6.1	11.3	-2.9	-1.9	-1.1	x
CC12CN3CC(C)(CN(C1)C31CCOCC1)C2=O	-0.8	-0.3	1.3	-0.6	-1.0	-1.5	x
C=C(C)Cn1c(=O)n(CC2CS2)c2ccccc21 (stereo not given)	10.7	-3.9	1.3	-1.1	0.8	3.3	x
O=C(COc1ccccc1)N1CCN(CCN2C(=O)c3cccc4cccc(c34)C2=O)CC1	-6.8	1.1	1.6	-0.6	-1.0	0.9	x
Cn1c(O)c(C(=O)c2ccccc2)c(=O)n(C)c1=O	-2.0	2.6	10.5	-0.3	-0.2	42.1*	7.2
O=C(COc1ccccc1F)N1CCN(CCN2C(=O)c3cccc4cccc(c34)C2=O)CC1	28.0*	2.3	3.0	2.0	0.3	2.0	x	PAFAH1B3 conf FP=5.3
CCOC(=O)c1c(NS(=O)(=O)c2ccccc2)n(CCCOC)c2nc3ccccc3nc12	27.5*	-1.7	9.2	14.2	0.0	i	x	PAFAH1B3 conf FP=10.2
CCOC(=O)c1c(N)n(CCCOC(=O)c2ccco2)c2nc3ccccc3nc12	10.1	-0.7	5.4	4.7	-3.1	i	x
C#C[C@]1(O)CC[C@H]2[C@@H]3CCC4=Cc5nc6nc7ccccc7n6cc5C[C@]4(C)[C@H]3CC[C@@]21C	-1.3	-0.2	-3.1	-3.8	-0.6	-11.1	x
Cc1nc2c(=O)n(C)c(=O)nc-2n(C)n1	66.3*	54.3*	3.7	27.7*	0.7	99.9*	100.4*
CN1CC[C@@]2(C)c3cc(O)ccc3N(C)[C@@H]12	40.2*	3.1	x	13.2	2.0	x	x	PAFAH1B3 conf FP=5.3
O=C(C[N+]12CCN(CC1)CC2)NCCc1ccc(Cl)cc1Cl	-0.6	-7.4	0.9	0.7	2.2	-0.7	x
Cc1cccc(-n2c(O)c(/C=N/Nc3nc4c(c(=O)n(C)c(=O)n4C)n3C)c(=O)[nH]c2=S)c1	8.5	6.0	7.9	4.0	-4.0	27.2*	22.3
Cc1ccc(C(=O)N/C(=C/c2ccc(C(C)C)cc2)C(=O)NCCCN2CCOCC2)cc1	x	x	3.6	x	2.2	7.5	x
Cn1c(O)c(C=NCCN2CCOCC2)c(=O)[nH]c1=S	5.3	1.7	2.5	-6.6	0.2	6.2	x
CC(C)(C)N1C(=O)NC(=O)/C(=C\c2ccc3c(c2)CCN3CCCCl)C1=O	-0.1	10.0	16.7	-3.3	0.5	63.6*	0.6
Cc1cc(/C=C2\C(=O)NC(=O)N(Cc3ccccc3Cl)C2=O)c(C)n1-c1ccc(C(=O)O)cc1	-1.4	33.7*	10.8	4.5	2.9	7.7	x	PAFAH2 FP conf=24.2
O=C(CSC1c2ccccc2-c2ccccc21)NN=Cc1ccccc1O	x	x	x	x	x	-4.1	x
O=C1C(=O)c2ccccc2-c2ccccc21	71.5*	57.9*	7.2	42.6*	-0.8	87.5*	101.4*
SMILES	PAFAH1B3 inh	PAFAH2 inh	pPAFAH FP inh	PAFAH1B2 FP inh	NR3A LBD binder	UCH37 DUB inh	UCH37 confirm	others
O=C1NC(=O)C(Nc2ccc(Cl)c(Cl)c2)C(=O)N1	1.8	-1.8	x	5.3	2.4	58.5*	-1.9
CN1/C(=C\C=C2C(=O)NC(=O)NC2=O)C(C)(C)c2ccccc21	4.7	4.8	-1.8	-2.2	0.3	39.1*	6.3
COc1ccc(-c2nc3ccccc3c(=O)n2-c2ccc(OC)cc2)cc1	0.7	3.6	1.1	-1.2	1.4	3.6	x
COc1cc2c(cc1OC)-c1c(OC)c(OC)cc3c1[C@H](C2)N(C)CC3	34.0*	19.3	-1.1	11.0	1.9	1.8	x	PAFAH1B3 conf FP=8.6
CN1C(=O)C2C[C@@]3(Br)c4ccccc4N(OOSc4ccccc4)[C@H]3N2C(=O)[C@@H]1Cc1ccccc1 (stereo not given in full)	0.8	-5.3	-0.9	-6.2	-4.7	0.8	x
CCCCC(=NO)c1c[nH]c2ccccc12	x	x	x	x	x	3.1	x
CC(C)OC(=O)Nc1ccc(N=C(N)N[N+](=O)[O-])cc1	-4.3	2.9	0.7	-4.5	-1.0	1.5	x
CN1CCN(c2ccc([N+](=O)[O-])c3no[n+]([O-])c23)CC1	-13.9	-19.8	1.3	-12.3	-1.1	41.8*	29.4
Cc1ccc2cc(C=C(C#N)C#N)c(Cl)nc2c1	-2.1	-9.7	9.0	5.6	-3.5	2.0	x
CCC12CN3CCN(CC(C3)C1=NO)C2	x	x	x	x	x	2.0	x
CCCCCn1c(NC(=O)c2ccco2)c(C(=O)OCC)c2nc3ccccc3nc21	54.8*	3.4	8.2	23.1	-2.2	-145.4	x	PAFAH1B3 conf FP=49.8*
CCN1C(=O)/C(=C/c2ccc3c(c2)CCN3CCCCl)C(=O)NC1=S	-4.6	16.0	19.2	-1.9	-0.4	2.8	x
Cc1ccccc1-n1c(C)cc(/C=C2/C(=O)NC(=O)N(Cc3ccco3)C2=O)c1C	15.0	41.7*	5.7	2.8	-2.0	3.6	x	PAFAH2 FP conf=45.6*
Cc1cc(C(=O)OCC(=O)Nc2ccc(F)cc2)c(C)n1C1CC1	5.3	42.8*	7.4	0.0	-0.9	1.3	x	PAFAH2 FP conf=24.6
O=C(O)CC1OCC=C2CN3CCC45C6=CC(=O)C(=O)C([N+](=O)[O-])=C6NC4C1C2CC35 (stereo not given)	71.5*	9.1	5.2	10.3	-3.6	96.7*	96.6*	PAFAH1B3 conf FP=9.4
CC(Cc1ccccc1)NC(=O)Cc1ccc([N+](=O)[O-])cc1 (stereo not given)	9.9	-4.2	-6.4	6.5	-1.4	6.1	x
CCC1(c2ccccc2)C(=O)NC(=O)NC1=O	6.3	-5.6	0.3	1.8	-0.4	1.8	x
Cc1ccc2c(c1)CC1(CN2C)C(=O)NC(=O)N(CCC2=CCCCC2)C1=O (stereo not given)	7.2	15.8	-1.1	7.7	-0.5	35.4*	20.2
